Data taken from ChEMBL document CHEMBL4725283, “Selective Peptidomimetic Inhibitors of NTMT1/2: Rational Design, Synthesis, Characterization, and Crystallographic Studies” (J Med Chem, 2020).
pIC50, pKd: −log10 of the molar value. The source made the active and inactive calls. No cut-off for these calls is given here.

Tests used:
Homo sapiens [1] = organism: Homo sapiens; assay: Selectivity for human NTMT1 over human SMYD2 at 100 uM
Method in brief: (§1)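 Panel of 41 PKMTs, PRMTs, DNMTs and NTMT1/2, tested at 100 µM compound in duplicate (n=2).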

Homo sapiens [2] = organism: Homo sapiens; assay: Selectivity for human NTMT1 over human SUV39H at 100 uM; method in brief: as §1
Homo sapiens [3] = organism: Homo sapiens; assay: Selectivity for human NTMT2 over human SUV39H1 at 100 uM
Method in brief: (§2)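 Single-point panel screen against 41 PKMTs, PRMTs, DNMTs and NTMT1/2. Each compound was tested at 100 µM, in duplicate (n=2).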

Homo sapiens [4] = organism: Homo sapiens; assay: Selectivity for human NTMT1 over human NSD2 at 100 uM; method in brief: as §1
Homo sapiens [5] = organism: Homo sapiens; assay: Selectivity for human NTMT1 over human MLL3 complex at 100 uM; method in brief: as §1
Homo sapiens [6] = organism: Homo sapiens; assay: Selectivity for human NTMT2 over human MLL4 complex at 100 uM; method in brief: as §2
[7] = biological target: Protein arginine N-methyltransferase 1 (Rattus norvegicus, UniProt Q63009); assay: Inhibition of rat His6-tagged PRMT1 expressed in Escherichia coli BL21(DE3) using H4-21 peptide as substrate preincubated for 10 mins in presence of SAM followed by substrate addition by fluorescence assay
Chain of Protein arginine N-methyltransferase 1 (Q63009 whole entry): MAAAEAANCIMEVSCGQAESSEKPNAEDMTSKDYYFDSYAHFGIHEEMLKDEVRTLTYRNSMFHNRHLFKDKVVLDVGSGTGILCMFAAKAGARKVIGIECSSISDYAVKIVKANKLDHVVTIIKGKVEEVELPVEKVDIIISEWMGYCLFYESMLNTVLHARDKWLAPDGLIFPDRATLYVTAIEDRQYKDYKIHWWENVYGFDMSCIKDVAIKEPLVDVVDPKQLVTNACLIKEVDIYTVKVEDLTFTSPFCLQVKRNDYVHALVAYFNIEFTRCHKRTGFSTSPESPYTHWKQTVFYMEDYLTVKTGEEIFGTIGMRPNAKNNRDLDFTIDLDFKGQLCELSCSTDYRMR

Homo sapiens [8] = organism: Homo sapiens; assay: Selectivity for human NTMT2 over human DNMT3b at 100 uM; method in brief: as §2
Homo sapiens [9] = organism: Homo sapiens; assay: Selectivity for human NTMT2 over human MLL1 complex at 100 uM; method in brief: as §2
[10] = biological target: T1, N-terminal Xaa-Pro-Lys N-methyltransferase 1 (Homo sapiens, UniProt Q9BV86); assay: (§3) Inhibition of recombinant human full-length His6-tagged NTMT1 (1 to 222 residues) expressed in Escherichia coli BL21-CodonPlus(DE3)-RIL competent cells pre-incubated for 10 mins in presence of SAM and SAHH before RCC1-6 addition and measured after 15 mins by fluorescence based SAHH-coupled assay
T1 sequence (Q9BV86 whole entry): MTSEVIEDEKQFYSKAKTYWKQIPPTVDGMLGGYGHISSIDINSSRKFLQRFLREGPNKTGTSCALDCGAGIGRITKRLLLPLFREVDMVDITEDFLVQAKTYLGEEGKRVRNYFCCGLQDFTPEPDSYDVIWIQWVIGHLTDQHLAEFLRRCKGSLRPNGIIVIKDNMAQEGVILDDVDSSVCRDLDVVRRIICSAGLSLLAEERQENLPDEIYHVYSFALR
Method in brief: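 Pre-incubated 10 min at 37 °C, then started with RCC1-6 (10 µL of 50 µM stock in 100 µL). Line 11 screened at 30 µM; line 12 used 0–100 µM three-fold series, four-parameter fit. Triplicate.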

Homo sapiens [11] = organism: Homo sapiens; assay: Selectivity for human NTMT2 over human G9a at 100 uM; method in brief: as §2
Homo sapiens [12] = organism: Homo sapiens; assay: Selectivity for human NTMT2 over human GLP at 100 uM; method in brief: as §2
Homo sapiens [13] = organism: Homo sapiens; assay: Selectivity for human NTMT2 over human NSD3 at 100 uM; method in brief: as §2
Homo sapiens [14] = organism: Homo sapiens; assay: Selectivity for human NTMT2 over human PRDMT5/MEP50 complex at 100 uM; method in brief: as §2
Homo sapiens [15] = organism: Homo sapiens; assay: Selectivity for human NTMT1 over human PRDMT1 at 100 uM; method in brief: as §1
[16] = biological target: T1, N-terminal Xaa-Pro-Lys N-methyltransferase 1; assay: Binding affinity to recombinant human full-length His6-tagged NTMT1 (1 to 222 residues) by ITC assay
Method in brief: (§4)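 ITC at 25 °C. Purified protein (NTMT1 for line 1, NTMT2 for line 2) in 20 mM Tris-HCl pH 7.5, 150 mM NaCl, 0.5 mM TCEP at 30–50 µM final. Compound at 0.5–1 mM in the same buffer, titrated in as 26 injections of 10 µl, 180 s apart, reference power 15 µcal/sec.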

Homo sapiens [17] = organism: Homo sapiens; assay: Selectivity for human NTMT1 over human NSD2 T1150A mutant at 100 uM; method in brief: as §1
Homo sapiens [18] = organism: Homo sapiens; assay: Selectivity for human NTMT1 over human PRDMT7 at 100 uM; method in brief: as §1
Homo sapiens [19] = organism: Homo sapiens; assay: Selectivity for human NTMT2 over human NSD1 at 100 uM; method in brief: as §2
Homo sapiens [20] = organism: Homo sapiens; assay: Selectivity for human NTMT1 over human NSD1 at 100 uM; method in brief: as §1
Homo sapiens [21] = organism: Homo sapiens; assay: Selectivity for human NTMT1 over human SMYD1 at 100 uM; method in brief: as §1
Homo sapiens [22] = organism: Homo sapiens; assay: Selectivity for human NTMT1 over human GLP at 100 uM; method in brief: as §1
Homo sapiens [23] = organism: Homo sapiens; assay: Selectivity for human NTMT1 over human SETD2 at 100 uM; method in brief: as §1
Homo sapiens [24] = organism: Homo sapiens; assay: Selectivity for human NTMT2 over human SUV39H at 100 uM; method in brief: as §2
Homo sapiens [25] = organism: Homo sapiens; assay: Selectivity for human NTMT1 over human PRDMT3 at 100 uM; method in brief: as §1
Homo sapiens [26] = organism: Homo sapiens; assay: Selectivity for human NTMT2 over human PRDMT7 at 100 uM; method in brief: as §2
Homo sapiens [27] = organism: Homo sapiens; assay: Selectivity for human NTMT1 over human SUV420H1TV2 at 100 uM; method in brief: as §2
[28] = biological target: T2, N-terminal Xaa-Pro-Lys N-methyltransferase 1 (Homo sapiens) (UniProt Q9BV86); assay: Substrate activity at recombinant human full-length His6-tagged NTMT1 (1 to 222 residues) expressed in Escherichia coli BL21-CodonPlus(DE3)-RIL competent cells by MALDI-MS analysis
T2 sequence (whole entry): T1 sequence (Q9BV86 whole entry)

Homo sapiens [29] = organism: Homo sapiens; assay: Selectivity for human NTMT2 over human PRDM9 at 100 uM; method in brief: as §2
Homo sapiens [30] = organism: Homo sapiens; assay: Selectivity for human NTMT1 over human NSD2 E1099K mutant at 100 uM; method in brief: as §1
Homo sapiens [31] = organism: Homo sapiens; assay: Selectivity for human NTMT2 over human PRDMT8 at 100 uM; method in brief: as §2
Homo sapiens [32] = organism: Homo sapiens; assay: Selectivity for human NTMT2 over human SMYD1 at 100 uM; method in brief: as §2
[33] = biological target: N-terminal Xaa-Pro-Lys N-methyltransferase 2 (Homo sapiens, UniProt Q5VVY1); assay: Binding affinity to recombinant human full-length His6-tagged NTMT2 by ITC assay; method in brief: as §4
Chain of N-terminal Xaa-Pro-Lys N-methyltransferase 2 (Q5VVY1 whole entry): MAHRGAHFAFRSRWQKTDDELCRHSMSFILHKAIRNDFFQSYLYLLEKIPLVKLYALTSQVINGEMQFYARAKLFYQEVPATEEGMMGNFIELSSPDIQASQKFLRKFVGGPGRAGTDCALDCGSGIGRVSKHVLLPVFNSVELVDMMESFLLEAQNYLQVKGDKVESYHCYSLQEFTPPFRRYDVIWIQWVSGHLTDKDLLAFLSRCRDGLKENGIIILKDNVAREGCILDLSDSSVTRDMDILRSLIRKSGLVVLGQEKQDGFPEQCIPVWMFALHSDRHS

Homo sapiens [34] = organism: Homo sapiens; assay: Selectivity for human NTMT1 over human SET8 at 100 uM; method in brief: as §1
[35] = biological target: T2, N-terminal Xaa-Pro-Lys N-methyltransferase 1 (Homo sapiens); assay: as §3, with “Non-competitive inhibition of” for “Inhibition of”, “of varying levels of” for “of”, “before fixed level of” for “before”; details: time 25.0 min
Method in brief: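 Same SAHH-coupled ThioGlo1 set-up as the substrate series: 25 mM Tris pH 7.4, 50 mM KCl, 10 µM SAHH, 0.2 µM NTMT1, 15 µM ThioGlo1, inhibitor 0–100 µM. […] Triplicate IC50 at each SAM level plotted against [SAM]/Km.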

Homo sapiens [36] = organism: Homo sapiens; assay: Selectivity for human NTMT2 over human ASH1L at 100 uM; method in brief: as §2
Homo sapiens [37] = organism: Homo sapiens; assay: Selectivity for human NTMT2 over human SUV420H1TV2 at 100 uM; method in brief: as §2
Homo sapiens [38] = organism: Homo sapiens; assay: Selectivity for human NTMT1 over human MLL1 complex at 100 uM; method in brief: as §1
Homo sapiens [39] = organism: Homo sapiens; assay: Selectivity for human NTMT2 over human DNMT3a at 100 uM; method in brief: as §2
Homo sapiens [40] = organism: Homo sapiens; assay: Selectivity for human NTMT1 over human PRDMT5 at 100 uM; method in brief: as §1
Homo sapiens [41] = organism: Homo sapiens; assay: Selectivity for human NTMT2 over human NSD2 E1099K mutant at 100 uM; method in brief: as §2
Homo sapiens [42] = organism: Homo sapiens; assay: Selectivity for human NTMT1 over human DOT1L at 100 uM; method in brief: as §1
Homo sapiens [43] = organism: Homo sapiens; assay: Selectivity for human NTMT1 over human PRDMT6 at 100 uM; method in brief: as §1

Structure (SMILES): N=C(N)NCCC[C@H](NC(=O)[C@H](CCCCN)NC(=O)[C@@H]1CCCN1C(=O)Cc1ccc(O)cc1)C(N)=O
- Selectivity ratio (Homo sapiens [1]): > 100
- Selectivity ratio (Homo sapiens [2]): > 100
- Selectivity ratio (Homo sapiens [3]): > 100
- Selectivity ratio (Homo sapiens [4]): > 100
- Selectivity ratio (Homo sapiens [5]): > 100
- Selectivity ratio (Homo sapiens [6]): > 100
- pIC50 [7]: < 4.00
- Selectivity ratio (Homo sapiens [8]): > 100
- Selectivity ratio (Homo sapiens [9]): > 100
- pIC50 [10]: 6.05
- Selectivity ratio (Homo sapiens [11]): > 100
- Selectivity ratio (Homo sapiens [12]): > 100
- Selectivity ratio (Homo sapiens [13]): > 100
- Selectivity ratio (Homo sapiens [14]): > 100
- Selectivity ratio (Homo sapiens [15]): > 100
- pKd [16]: 5.52
- Selectivity ratio (Homo sapiens [17]): > 100
- Selectivity ratio (Homo sapiens [18]): > 100
- Selectivity ratio (Homo sapiens [19]): > 100
- Selectivity ratio (Homo sapiens [20]): > 100
- Selectivity ratio (Homo sapiens [21]): > 100
- Selectivity ratio (Homo sapiens [22]): > 100
- Selectivity ratio (Homo sapiens [23]): > 100
- Selectivity ratio (Homo sapiens [24]): > 100
- Selectivity ratio (Homo sapiens [25]): > 100
- Selectivity ratio (Homo sapiens [26]): > 100
- Selectivity ratio (Homo sapiens [27]): > 100
- Activity [28]: inactive
- Selectivity ratio (Homo sapiens [29]): > 100
- Selectivity ratio (Homo sapiens [30]): > 100
- Selectivity ratio (Homo sapiens [31]): > 100
- Selectivity ratio (Homo sapiens [32]): > 100
- pKd [33]: 5.43
- Selectivity ratio (Homo sapiens [34]): > 100
- inhibition [35]: Active
- Selectivity ratio (Homo sapiens [36]): > 100
- Selectivity ratio (Homo sapiens [37]): > 100
- Selectivity ratio (Homo sapiens [38]): > 100
- Selectivity ratio (Homo sapiens [39]): > 100
- Selectivity ratio (Homo sapiens [40]): > 100
- Selectivity ratio (Homo sapiens [41]): > 100
- Selectivity ratio (Homo sapiens [42]): > 100
- Selectivity ratio (Homo sapiens [43]): > 100
